A short description of data set [1]: Photophysical characterization. The format is physicochemical. As to conditions: for ΦF: reference quinine sulfate.
A short description of data set [2]: Frequency-domain fluorescence lifetime measurements in solution. The format is physicochemical. In a few lines:
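Frequency-domain lifetimes were measured in solution (MeOH) in a 2 × 10 mm quartz cuvette at 18 °C. Excitation was a frequency-modulated 280 nm LED, with emission collected through a 305 nm long-pass filter. PPO in ethanol (τ = 1.4 ns) served as lifetime reference. Modulation-phase data were fitted to a multi-exponential decay model, judged by residuals and χ².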

Data set [3] in a line: Kinetic analysis of SPAAC reaction by 1H NMR. The following applies: reaction with cyclooctyne 5 in ACN-d6/D2O (3:1, v/v).
Data set [4] can be described thus: Water solubility of azido nucleosides. Format: physicochemical.
The subject of data set [5] is MCF-7 cells. Kind of data set: Fluorescence microscopy of in-cell click reaction. Format: cell-based. As to conditions: 1 μM azide and 1 μM cyclooctyne 5. The method, boiled down:
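MCF-7 cells were seeded at 5 × 10⁵ cells/mL on chambered coverglass and grown overnight at 37 °C in DMEM/F12 with 5% FBS. Azide (1 μM in reduced-serum medium) was added for 4 h, followed by three PBS (pH 7.5) washes. Cyclooctyne (1 μM) was then added for 16 h at 37 °C, followed by three more washes. Imaging used 360/40 excitation and 470/40 emission filters. Controls were azide only, cyclooctyne only, and preformed adduct. 0.1% trypan blue was used for quenching.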

The subject of data set [6] is MCF-7 cells. Kind of data set: MTT cell toxicity assay. Format: cell-based. The following applies: 24 h exposure, click reaction of cyclooctyne 5 with azide 2 or 21. The method, boiled down:
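MCF-7 cells were seeded at 1 × 10⁴ cells/mL and exposed to a range of concentrations of azide and cyclooctyne for 24 h at 37 °C in 5% CO₂. MTT (5 mg/mL solution) was added for 4 h. Medium was removed, DMSO added, and OD read at 595 nm. Viability was calculated as OD sample / OD untreated control × 100%.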
(In general: Tetrazolium dyes change colour on reduction, which living cells bring about.)

Data set [7] can be described thus: Parallel artificial membrane permeability assay. The format is in vitro ADME. The following applies: for % Fraction Absorbed / Log Pe: 75 μM; for % Fraction Absorbed: 16 h, ambient temperature; for Log Pe: log of the effective permeability coefficient. The method, boiled down:
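PAMPA used a polycarbonate filter (0.45 μm pore) coated for 5 min with lecithin (1% or 4% in dodecane). Donor wells held test compound at 75 μM in 5% DMSO/PBS; acceptor wells held PBS. Plates were incubated 16 h at ambient temperature with gentle shaking. Acceptor concentration was measured by UV-Vis against a theoretical-equilibrium solution. Log Pe was calculated by the Wohnsland–Faller equation; at least triplicate.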

For data set [8] the following is noted: reaction of 5 with benzyl azide in the same solvent system; cited from earlier work.
The mark [9] stands for this setting: In 50 mM phosphate buffer pH 7.0.

On to “5-(1,2,3-Triazol-1H-yl)uridine-MFCO adduct [Compound 27]”, for which the εmax in data set [1] was determined as 7100 M^−1cm^1. The “λmax(emi)” value in data set [1] (setting [9]) is listed as 339/434. For the same compound, the “λmax(emi)” value in data set [1] (In DMSO) was 331/419. Also, in data set [1] (In MeOH), the Brightness amounted to 0.06 M^−1cm^1, the Stokes shift was found to be 58 nm, the “λmax(abs)” value turned out to be 269 nm and the “λmax(emi)” value is on record as 327/412. Besides, in data set [1] (In MeOH), the ΦF is listed as 0.009.

In turn, “8-(1,2,3-Triazol-1H-yl)adenosine-MFCO adduct [Compound 17]” returned a εmax in data set [1] of 16400 M^−1cm^1. In data set [1] (setting [9]), the “λmax(emi)” value worked out at 399 nm. Besides, the “λmax(emi)” value in data set [1] (In DMSO) is recorded as 397 nm. In data set [1] (In MeOH), the Brightness was 0.10 M^−1cm^1, the Stokes shift is recorded as 111 nm, the “λmax(abs)” value was found to be 271 nm and the “λmax(emi)” value is reported as 399 nm. Moreover, in data set [1] (In MeOH), the “λmax(exc)” value stood at 288 nm and the ΦF is given as 0.006. In data set [2] (In MeOH), this compound came in with a τ1 of 0.10 ns, a τ2 of 0.90 ns and a τ3 of 5.30 ns. The compound also showed a f1 in data set [2] (In MeOH, fractional contribution of τ1) of 0.46%. The f2 in data set [2] (In MeOH, fractional contribution of τ2) is 0.39%. Also, in data set [2] (In MeOH, fractional contribution of τ3), the f3 was 0.15%. The compound also gave a τaverage in data set [2] (in vitro (methanol solution)) of 1.20 ns.

Turning to `[N-]=[N+]=Nc1nc2c(N)ncnc2n1[C@@H]1O[C@H](CO)[C@@H](O)[C@H]1O` [Compound 1, 8-azidoadenosine], the “second order rate constant” value in data set [3] was 0.11 M⁻¹ s⁻¹. For the same compound, the water solubility result in data set [4] is reported as “easily water soluble”.

As to `[N-]=[N+]=Nc1nc2c(N)ncnc2n1[C@@H]1O[C@H](CO)[C@@H](O)[C@@H]1O` [Compound 2, 8-azido-9-(β-D-arabinofuranosyl)adenine], in the data set on MCF-7 cells [5], the “fluorescence localization in live cells” value is “strong fluorescent localization to the nucleus”. This compound had a non-cytotoxic dosage with MCF-7 cells [6] of 1 µM. Further, in data set [7], the “% Fraction Absorbed” value is 18% and the “Log Pe” value is on record as −0.5 cm/s. Further, the “Permeability (fraction absorbed)” value in data set [7] (150 μM concentration) is “b Permeability for 2 at a 150 μM concentration was also 18%”. The “fluorescence of azide substrate” value in data set [1] is listed as “no fluorescence”. Further, the water solubility entry in data set [4] was “easily water soluble”.

`[N-]=[N+]=Nc1nc2c(N)ncnc2n1[C@H]1C[C@H](O)[C@@H](CO)O1` [Compound 4, 8-azido-2′-deoxyadenosine]: in data set [7], the “% Fraction Absorbed” value stood at 20% and the “Log Pe” value is reported as −0.5 cm/s.

Turning to `OCC1C2CCC#CCCC12` (stereo not shown) [Compound 5], in the data set with MCF-7 cells [6], the non-cytotoxic dosage was 1 µM. Also, the “second order rate constant k” value in data set [8] was 0.14 M⁻¹ s⁻¹.

With `[N-]=[N+]=Nc1nc(N)c2ncn([C@@H]3O[C@H](CO)[C@@H](O)[C@H]3O)c2n1` [Compound 19, 2-azidoadenosine], in the data set with MCF-7 cells [5], the “fluorescence localization in live cells” value is “fluorescence localized in the nucleus”. Moreover, in data set [7], the “% Fraction Absorbed” value came to 22% and the “Log Pe” value is reported as −0.5 cm/s.

As to `[N-]=[N+]=Nc1cn([C@@H]2O[C@H](CO)[C@@H](O)[C@H]2O)c(=O)[nH]c1=O` [Compound 21, 5-azidouridine], the “fluorescence localization in live cells” value with MCF-7 cells [5] is “fluorescence localized in the nucleus”. This compound also yielded a non-cytotoxic dosage in the data set with MCF-7 cells [6] of 1 µM. Besides, the “fluorescence of azide substrate” value in data set [1] is given as “no noticeable fluorescence”.

(Values after paper PMC4826778 (Bioconjugate chemistry, 2015).)
